Assay results taken from PubChem BioAssay.
Calls of active or inactive are those of the source.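 The calls were made as follows, unless noted: active = fluorescence slope after compound addition differing from the mean of all tested samples at 99.7% confidence, mostly higher but some lower; inactive = the rest.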

Experiments:
[1] = inhibitors of TNFa-induced NFkB p65 translocation, primary screen, imaging, HUVEC, MLSMR starter and 10KST1 sets (AID 438;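 active = inhibition above 20% together with a positive visual image hit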;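 also: compound added about 3h40 before a 20 min TNFalpha stimulation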;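 as to inhibition: signal is the nuclear over cytoplasmic p65 intensity ratio per well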); settings: HUVEC TNFa-induced p65 nuclear translocation; cell count: measured here: nuclei count (cytotoxicity indicator), at 2.08 µM; inhibition: at 2 µM, stronger effect = higher value, 0% TNFa-plus-vehicle, 100% no-TNFa wells
[2] = endothelial E-selectin expression blockers – imaging, HUVEC, immunofluorescence, MLSMR starter and 10KST1 sets, primary screen (AID 487;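 active = visually confirmed hit in the image check and inhibition above 20%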;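 as to inhibition: signal is fraction of cell area covered by stained E-selectin grains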;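 as to nuclei count: 100% = median nuclei count of all wells on the same plate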); settings: HUVEC TNFalpha-induced E-selectin immunofluorescence imaging, at 2 µM; inhibition: stronger effect = higher value; nuclei count: measured here: cell number, toxicity
[3] = Primary imaging screen for DUSP6 inhibitors that restore phospho-Erk in transfected HeLa cells, chemical complementation (AID 609;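 active = compounds giving at least 50% inhibition in the cell-based MKP-3 phosphatase rescue imaging test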;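 as to inhibition: phospho-Erk level distribution per well compared with pooled transfected vehicle control wells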); settings: HeLa MKP-3 transfected, phospho-Erk imaging KS statistic, at 10 µM, cells stimulated with TPA for 15 min
[4] = biological target: Dual specificity protein phosphatase 6 (Homo sapiens) (UniProt Q16828); assay: as above; settings: HeLa MKP-3 transfected, phospho-Erk imaging KS statistic; at 10 µM; stronger effect = higher value; cells stimulated with TPA for 15 min
[5] = biological target: Voltage-gated potassium channel subunit beta-2 (Rattus norvegicus) (UniProt P62483); assay: inhibitors of rat Kvbeta2 reductase activity – biochemical, NADPH fluorescence, primary screen (AID 622;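 active = fluorescence slope higher than the sample average by over 3 SD, cut at about -0.22 in these data, passing the limit was not always enough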;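 also: slope of raw intensity against log time taken from 70 to 1610 s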); settings: recombinant KvBeta, 4-cyanobenzaldehyde reduction, at 10 µM, stronger effect = higher value
[6] = biological target: Voltage-gated potassium channel subunit beta-2 (Rattus norvegicus) (UniProt P62483); assay: enhancers of rat Kvbeta2 NADPH turnover – biochemical, NADPH fluorescence, primary screen (AID 623;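 active = NADPH fluorescence slope more negative than the mean of all samples by about 3 SD, 99.7% confidence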;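 also: fluorescence intensity change per second fitted from 20 to 320 s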); settings: Recombinant KvBeta, NADPH fluorescence decrease slope, 10 min; at 10 µM; stronger effect = lower value
[7] = biological target: Muscarinic acetylcholine receptor M4 (Homo sapiens) (UniProt P08173); assay: M4-linked GIRK flux change, two-sided – cell-based, HEK293 M4/GIRK, thallium flux, BTC-AM, M4 allosteric agonist project, primary screen (AID 625); settings: at 10 µM, actives lie on both sides;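 also: thallium influx through GIRK channels coupled to M4 in HEK293 cells with BTC-AM dye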
In short: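 assay system = HEK293 cells with M4 receptor and GIRK channels | medium = pH 7.3 thallium assay buffer | doses = 10 µM final, single point | timing = cells overnight at 37 °C, BTC-AM loading 1 h, reads 2 min total | signal = BTC-AM fluorescence, 1 Hz kinetic reads | read-out = post-addition slope, 15–24 s, of baseline-normalized fluorescence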

[8] = inhibitors of larval lipid processing in zebrafish, primary screen, whole organism, PED6 fluorescence, gall bladder and intestine (AID 686;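 active = a full or partial loss of lipid-probe fluorescence in the fish gall bladder, intestine or both, judged by eye; inactive = no fluorescence loss, or compound toxic to the fish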;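 also: larvae 5 to 7 days old with five fish per well; signal comes from phospholipase A2 cleavage of quenched PED6 carried via bile; overnight exposure to compound and PED6 before scoring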); settings: Zebrafish larvae PED6 lipid processing, fluorescence scoring; screened at 20 µM (by protocol)
In short: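 Also added: quenched phospholipase substrate PED6, 100 nM final, ingested by larvae; System: zebrafish larvae, 5-7 d; Quantity: 5 larvae per well; Compound: 20 µM single dose; Schedule: overnight compound and PED6 incubation; Read-out: visual per-well fluorescence inhibition score; Measured by: By-eye fluorescence microscopy; Medium: E3.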

[9] = loss of swimming-algae plug formation – whole organism, Chlamydomonas reinhardtii, WT vs cilia-less mutant, absorbance, 96-well, primary screen (AID 463189;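 active = inhibition at or above 50% relative to wild type and mutant plate controls; inactive = inhibition below 50%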;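 also: 0% = wild type cc124 cells in DMSO and 100% = ciliumless bld1 mutant cells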); settings: Chlamydomonas reinhardtii gravitaxis, OD600 absorbance, 2 days; at 10 µM; stronger effect = higher value
[10] = measured here: cell density z-score
[11] = measured here: nuclear c-Myc green intensity z-score
[12] = measured here: nuclear pErk red intensity z-score, stronger effect = higher value

Sequence of Voltage-gated potassium channel subunit beta-2 (Rattus norvegicus) (P62483 whole entry, looked up): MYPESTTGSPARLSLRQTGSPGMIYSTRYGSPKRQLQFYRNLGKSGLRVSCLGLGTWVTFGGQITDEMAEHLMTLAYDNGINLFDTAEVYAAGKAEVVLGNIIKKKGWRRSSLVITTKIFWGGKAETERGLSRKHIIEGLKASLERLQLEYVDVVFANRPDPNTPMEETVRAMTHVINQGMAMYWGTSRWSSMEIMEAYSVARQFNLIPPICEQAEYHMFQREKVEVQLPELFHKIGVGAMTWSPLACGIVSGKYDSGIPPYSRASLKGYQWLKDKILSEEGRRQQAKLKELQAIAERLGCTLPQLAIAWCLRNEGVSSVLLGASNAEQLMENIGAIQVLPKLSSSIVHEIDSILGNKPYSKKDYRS
Sequence of Dual specificity protein phosphatase 6 (Homo sapiens) (Q16828 whole entry, looked up): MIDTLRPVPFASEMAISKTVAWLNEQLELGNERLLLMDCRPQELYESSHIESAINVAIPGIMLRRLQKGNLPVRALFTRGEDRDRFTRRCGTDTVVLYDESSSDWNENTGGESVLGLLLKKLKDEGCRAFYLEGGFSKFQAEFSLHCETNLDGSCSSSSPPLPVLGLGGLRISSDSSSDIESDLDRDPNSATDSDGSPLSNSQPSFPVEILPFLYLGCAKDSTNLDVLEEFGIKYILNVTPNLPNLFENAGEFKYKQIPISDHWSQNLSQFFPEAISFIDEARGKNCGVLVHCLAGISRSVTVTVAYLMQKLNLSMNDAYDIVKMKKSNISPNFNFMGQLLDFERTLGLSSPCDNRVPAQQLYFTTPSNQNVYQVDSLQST
Sequence of Muscarinic acetylcholine receptor M4 (Homo sapiens) (P08173 whole entry, looked up): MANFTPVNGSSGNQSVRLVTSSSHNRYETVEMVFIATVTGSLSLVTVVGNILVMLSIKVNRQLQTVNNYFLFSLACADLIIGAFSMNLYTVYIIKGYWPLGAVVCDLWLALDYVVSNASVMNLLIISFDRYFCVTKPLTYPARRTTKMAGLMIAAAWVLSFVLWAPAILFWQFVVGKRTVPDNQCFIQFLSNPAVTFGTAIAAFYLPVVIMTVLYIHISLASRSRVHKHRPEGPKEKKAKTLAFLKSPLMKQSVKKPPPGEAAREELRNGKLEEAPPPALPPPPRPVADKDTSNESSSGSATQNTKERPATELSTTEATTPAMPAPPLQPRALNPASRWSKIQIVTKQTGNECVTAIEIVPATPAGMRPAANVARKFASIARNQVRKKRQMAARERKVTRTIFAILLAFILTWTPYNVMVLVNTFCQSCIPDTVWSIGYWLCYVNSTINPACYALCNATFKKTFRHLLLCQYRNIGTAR

| SMILES | cell count [1] | inhibition [1] | inhibition [2] | nuclei count [2] [%] | z-score [3, 10] | z-score [3, 11] | z-score [3, 12] | inhibition [4] | fluorescence slope [5] | NADPH fluorescence slope [6] | fluorescence slope [7] | outcome [8] | inhibition [9] |
| --- | --- | --- | --- | --- | --- | --- | --- | --- | --- | --- | --- | --- | --- |
| CCOC(=O)CNS(=O)(=O)c1cc(-c2n[nH]c(=O)c3ccccc23)ccc1C | 550 | -12.6% (inactive) | -67% (inactive) | 151 | 2.42 | 0.186 | 0.634 | 20.2% (inactive) | -0.47 (inactive) | -0.000102 (inactive) | 0.00467 (inactive) | inactive | 2.8% (inactive) |
| COc1ccc(N2CCN(c3oc(COc4ccc(Cl)cc4)nc3C#N)CC2)cc1 | 374 | -3.3% (inactive) | -61.3% (inactive) | 106 | 1.12 | 0.417 | 0.177 | 2.71% (inactive) | -0.46 (inactive) | -7e-05 (inactive) | 0.00414 (inactive) | inactive | -10.3% (inactive) |
| CCSc1nnc(NC(=O)C(C)(C(F)(F)F)C(F)(F)F)s1 | 664 | -10.9% (inactive) | -107% (inactive) | 183 | -1.16 | 0.962 | -1.02 | 1.9e-07% (inactive) | -0.49 (inactive) | -6.3e-05 (inactive) | 0.00486 (inactive) | inactive | 2.14% (inactive) |
| C=CCNc1nc(NCc2ccccc2)c(C#N)c2c1CN(C)CC2 | 592 | -6.3% (inactive) | -14.9% (inactive) | 156 | 0.516 | -0.0927 | 0.356 | -2.09% (inactive) | -0.407 (inactive) | -5.5e-05 (inactive) | 0.00402 (inactive) | inactive | 21.1% (inactive) |
| CCCCCNC(=O)C(C#N)c1nc2ccccc2nc1N1CC(C)OC(C)C1 (stereo not drawn) | 366 | -5.7% (inactive) | -192% (inactive) | 130 | 1.56 | -0.566 | -0.352 | 19.4% (inactive) | -0.482 (inactive) | -8.1e-05 (inactive) | 0.00502 (inactive) | inactive | -1.81% (inactive) |
| COC(=O)CSc1nc(-c2cccs2)ccc1C#N | 646 | 1.5% (inactive) | -18.4% (inactive) | 154 | 0.598 | -1.62 | -0.658 | 2.92% (inactive) | -0.456 (inactive) | -4.2e-05 (inactive) | 0.00605 (inactive) | inactive | -2.12% (inactive) |
| COc1cccc(C2/C(=C(\O)c3ccc(OC)c(OC)c3)C(=O)C(=O)N2c2cc(C)on2)c1 (stereo not drawn) | 715 | 1.5% (inactive) | -63.2% (inactive) | 178 | -0.072 | -0.154 | 1.26 | -4.7% (inactive) | -0.449 (inactive) | -3e-05 (inactive) | 0.00553 (inactive) | inactive | -1.1% (inactive) |
| Cc1ccc(S(=O)(=O)NC(=O)Nc2ncc3c(n2)CC(c2ccco2)CC3=O)cc1 (stereo not drawn) | 662 | -3.8% (inactive) | 45.8% (inactive) | 89.6 | 1.23 | -1.12 | -0.985 | 22.1% (inactive) | -0.51 (inactive) | -2.8e-05 (inactive) | 0.00507 (inactive) | inactive | -13.7% (inactive) |
| CCCCN1C(=O)C(O)=C(C(C)=O)C1c1ccc(OC)cc1OC (stereo not drawn) | 479 | -4.2% (inactive) | -323% (inactive) | 189 | 0.403 | -0.372 | 1.98 | -7.28% (inactive) | -0.464 (inactive) | -4.3e-05 (inactive) | 0.00466 (inactive) | inactive | -3.96% (inactive) |
| CC(C)Cc1nc(N2CCOCC2)c(C#N)c2c1COC(C)(C)C2 | 584 | -7% (inactive) | -84.6% (inactive) | 146 | -0.646 | 0.861 | 0.329 | -2.09% (inactive) | -0.405 (inactive) | -3.3e-05 (inactive) | 0.00418 (inactive) | inactive | 3.97% (inactive) |
| c1ccc2c(c1)CCOC2CNCCCN1CCCCC1 (stereo not drawn) | 701 | -5.5% (inactive) | -141% (inactive) | 172 | -0.992 | 1.14 | -0.201 | 1.98% (inactive) | -0.473 (inactive) | -6.5e-05 (inactive) | 0.00496 (inactive) | inactive | -4.57% (inactive) |
